In ChEMBL document CHEMBL4152192, “Synthesis and anticancer activity evaluation of novel azacalix[2]arene[2]pyrimidines” (Eur J Med Chem, 2018):

Key:
MCF7 = assay: Antiproliferative activity against human MCF7 cells after 72 hrs by CCK-8 assay; assay type: functional, cell-based; conditions: MCF7, 72 h
In short: (§1)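 Cells seeded at 5 × 10³/well; A549, MCF7 and SH-SY5Y grown in DMEM, CNE and L-02 in RPMI-1640 (10% FBS, pen/strep, 37 °C, 5% CO₂). Compounds in DMSO, diluted in medium; 72 h exposure versus DMSO vehicle. CCK-8 absorbance read at 450 nm; viability taken as treated/control absorbance, IC₅₀ from curve fit. Triplicate wells, three independent experiments.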

SH-SY5Y = assay: Antiproliferative activity against human SH-SY5Y cells after 72 hrs by CCK-8 assay; assay type: functional, cell-based; in short: as §1
A549 = assay: Antiproliferative activity against human A549 cells after 72 hrs by CCK-8 assay; assay type: functional, cell-based; conditions: A549, 72 h; in short: as §1
L02 = assay: Antiproliferative activity against human L02 cells after 72 hrs by CCK-8 assay; assay type: cell-based; conditions: L02, 72 h; in short: as §1
CNE = assay: Antiproliferative activity against human CNE cells after 72 hrs by CCK-8 assay; assay type: functional, cell-based; in short: as §1

Compound | IC50 (MCF7) [µM] | IC50 (SH-SY5Y) [µM] | IC50 (A549) [µM] | IC50 (L02) [µM] | IC50 (CNE) [µM]
COc1cnc2nc1Nc1cc(cc(C(F)(F)F)c1)Nc1ncc(OC)c(n1)Nc1cc(cc(C(F)(F)F)c1)N2 | > 50 | > 50 | > 50 | > 50 | > 50
CC(C)S(=O)(=O)c1ccc2cc1Nc1ncc(Cl)c(n1)Nc1ccc(S(=O)(=O)C(C)C)c(c1)Nc1ncc(Cl)c(n1)N2 | > 50 | > 50 | > 50 | > 50 | > 50
CCOC(=O)c1cc2cc(c1)Nc1nc(ncc1Cl)Nc1cc(cc(C(=O)OCC)c1)Nc1nc(ncc1Cl)N2 | > 50 | > 50 | > 50 | > 50 | > 50
Brc1cc2cc(c1)Nc1nccc(n1)Nc1cc(Br)cc(c1)Nc1nccc(n1)N2 | 9.24 | 2.96 | 6.55 | 47.9 | > 50
Cc1cnc2nc1Nc1cc(cc(C(F)(F)F)c1)Nc1ncc(C)c(n1)Nc1cc(cc(C(F)(F)F)c1)N2 | > 50 | > 50 | > 50 | > 50 | > 50

Further lines, with some results ahead:

IC50 (MCF7) [µM] | IC50 (SH-SY5Y) [µM] | IC50 (A549) [µM] | Compound | IC50 (L02) [µM] | IC50 (CNE) [µM]
> 50 | > 50 | > 50 | Fc1cnc2nc1Nc1cc(cc(C(F)(F)F)c1)Nc1ncc(Cl)c(n1)Nc1cc(cc(C(F)(F)F)c1)N2 | > 50 | > 50
> 50 | > 50 | > 50 | FC(F)(F)c1cc2cc(c1)Nc1nc(ncc1Cl)Nc1cc(cc(C(F)(F)F)c1)Nc1nc(ncc1Cl)N2 | > 50 | > 50
> 50 | > 50 | > 50 | Fc1cnc2nc1Nc1cc(cc(C(F)(F)F)c1)Nc1ncc(F)c(n1)Nc1cc(cc(C(F)(F)F)c1)N2 | > 50 | > 50
> 50 | > 50 | > 50 | Fc1cnc2nc1Nc1cccc(c1)Nc1ncc(Cl)c(n1)Nc1cccc(c1)N2 | > 50 | > 50
1.45 | 2.05 | 1.6 | COc1cnc2nc1Nc1cc(cc(N3CCCC3)c1)Nc1ncc(OC)c(n1)Nc1cc(cc(N3CCCC3)c1)N2 | 15.8 | 35.7
> 50 | > 50 | > 50 | Fc1cnc2nc1Nc1cccc(c1)Nc1ncc(F)c(n1)Nc1cccc(c1)N2 | > 50 | > 50
